Experimental data taken from ChEMBL document CHEMBL4823260, “From High-Throughput Screening to Target Validation: Benzo[d]isothiazoles as Potent and Selective Agonists of Human Transient Receptor Potential Cation Channel Subfamily M Member 5 Possessing In Vivo Gastrointestinal Prokinetic Activity in Rodents” (J Med Chem, 2021).

Assays:
[1] = molecular target: T1, Transient receptor potential cation channel subfamily M member 5 (Homo sapiens, UniProt Q9NZQ8); test: Agonist activity at human TRPM5 expressed in CHO-K1 cells maintained at 80 mV final holding potential by syncroPatch assay; format: cell-based
T1 sequence (Q9NZQ8 whole entry): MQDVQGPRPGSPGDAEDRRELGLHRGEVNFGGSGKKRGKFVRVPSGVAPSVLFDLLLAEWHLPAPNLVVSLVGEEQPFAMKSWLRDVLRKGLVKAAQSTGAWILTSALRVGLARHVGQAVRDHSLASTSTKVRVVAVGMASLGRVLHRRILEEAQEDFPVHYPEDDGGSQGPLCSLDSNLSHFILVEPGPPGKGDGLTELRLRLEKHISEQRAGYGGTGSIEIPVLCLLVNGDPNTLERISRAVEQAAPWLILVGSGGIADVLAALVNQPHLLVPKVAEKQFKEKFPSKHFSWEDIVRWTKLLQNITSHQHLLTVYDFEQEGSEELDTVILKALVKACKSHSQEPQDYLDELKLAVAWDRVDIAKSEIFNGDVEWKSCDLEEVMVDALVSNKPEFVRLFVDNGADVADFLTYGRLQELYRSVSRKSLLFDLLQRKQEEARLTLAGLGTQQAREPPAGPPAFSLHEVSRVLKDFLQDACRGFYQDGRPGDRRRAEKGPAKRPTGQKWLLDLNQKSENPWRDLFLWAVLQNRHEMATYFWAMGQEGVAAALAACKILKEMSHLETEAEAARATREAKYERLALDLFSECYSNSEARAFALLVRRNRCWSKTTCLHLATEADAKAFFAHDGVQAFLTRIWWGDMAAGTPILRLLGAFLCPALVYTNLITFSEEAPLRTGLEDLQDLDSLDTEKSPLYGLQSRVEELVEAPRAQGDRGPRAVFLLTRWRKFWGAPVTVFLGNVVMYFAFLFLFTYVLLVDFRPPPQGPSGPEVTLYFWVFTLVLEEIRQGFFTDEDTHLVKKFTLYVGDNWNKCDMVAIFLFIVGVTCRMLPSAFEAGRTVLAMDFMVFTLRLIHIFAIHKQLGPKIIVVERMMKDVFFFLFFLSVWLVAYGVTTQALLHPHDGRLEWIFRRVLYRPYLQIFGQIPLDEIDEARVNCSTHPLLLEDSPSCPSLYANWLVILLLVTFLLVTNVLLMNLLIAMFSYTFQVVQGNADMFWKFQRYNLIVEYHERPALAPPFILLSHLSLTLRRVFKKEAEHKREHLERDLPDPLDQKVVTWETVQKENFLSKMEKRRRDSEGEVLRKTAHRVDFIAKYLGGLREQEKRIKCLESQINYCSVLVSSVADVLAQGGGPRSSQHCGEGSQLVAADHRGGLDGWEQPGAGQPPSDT
In short: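 SyncroPatch 384 whole-cell recording at rt on CHO-K1 cells stably expressing human or mouse TRPM5. Intracellular solution had 2 mM Na-ATP and 5 μM free Ca2+. Cumulative doses 0.03–31.6 μM in 0.5% DMSO, 150 s each after 180 s vehicle. Current measured at the end of the +80 mV step, normalized to vehicle; pEC50 is the mean of ≥2 independent experiments.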

[2] = Intrinsic clearance in human liver microsomes assessed per mg protein incubated up to 30 mins in presence of NADPH by LC-MS/MS analysis; format: ADME, Microsome
[3] = Intrinsic clearance in mouse liver microsomes assessed per mg protein incubated up to 30 mins in presence of NADPH by LC-MS/MS analysis; format: ADME, Microsome

| SMILES | EC50 [1] [µM] | microsomal CLint [2] [µL/min/mg] | microsomal CLint [3] [µL/min/mg] |
| --- | --- | --- | --- |
| Cn1c(CNc2ccc(Cl)cc2)nc2ccccc21 | > 31.6 | – | – |
| CC(Nc1ccc2sncc2c1)c1ncc(Cl)s1 (stereo unspecified) | 7.59 | – | – |
| CN(Cc1ncc(Cl)s1)c1cc2cnsc2cc1Cl | 1.62 | – | – |
| CC(C)c1cnc(CNc2ccc3sncc3c2)s1 | > 31.6 | – | – |
| CCN(Cc1ncc(Cl)n1C)c1ccc(Br)cc1 | 5.13 | – | – |
| Cn1c(Cl)cnc1CN(CC1CCCCC1)c1ccc2sncc2c1 | > 31.6 | – | – |
| Clc1cnc(CNc2ccc3sncc3c2Cl)s1 | 1.58 | 174 | 258 |
| Clc1snnc1CNc1ccc2sncc2c1 | 5.25 | – | – |
| Cn1c(Cl)cnc1CN1CCc2ccccc21 | 22.9 | – | – |
| c1csc(CNc2ccc3sncc3c2)n1 | 4.68 | – | – |
| Cc1cc2cnsc2cc1NCc1ncc(Cl)s1 | 0.0178 | – | – |
| Cn1c(Cl)cnc1CNc1ccc2[nH]ncc2c1 | 6.03 | – | – |
| CN(Cc1ncc(Cl)n1C)c1ccc2sncc2c1 | 0.158 | – | – |
| Cc1cnc(CNc2ccc3sncc3c2)s1 | 0.575 | – | – |
| Cn1nc(CNc2ccc3sncc3c2)cc1C(F)(F)F | > 31.6 | – | – |
| Cn1c(Cl)cnc1CNc1ccc2c(c1)nnn2C | > 31.6 | – | – |
| Cn1c(Cl)cnc1CNc1cc2sncc2cc1F | 0.102 | – | – |

| SMILES | EC50 [1] [µM] | microsomal CLint [2] [µL/min/mg] | microsomal CLint [3] [µL/min/mg] |
| --- | --- | --- | --- |
| Cc1cc(NCc2ncc(Cl)s2)cc2cnsc12 | > 31.6 | 169 | 434 |
| FC(F)(F)c1cnc(CNc2ccc3sncc3c2)s1 | 0.49 | – | – |
| Cn1c(Cl)cnc1CN(CC1CC1)c1ccc2sncc2c1 | 0.158 | – | – |
| Fc1cc2cnsc2cc1NCc1ncc(Cl)s1 | 0.0288 | – | – |
| Cc1cc2sncc2cc1NCc1ncc(Cl)s1 | 0.0389 | 157 | 148 |
| Cn1c(Br)cnc1CNc1ccc2sncc2c1 | 0.457 | – | – |
| CC(=O)N(Cc1ncc(Cl)n1C)c1ccc2sncc2c1 | > 31.6 | – | – |
| COc1ccc(N(C)Cc2ncc(Cl)n2C)cc1OC | > 31.6 | – | – |
| Clc1cnc(CNc2cccc3sncc23)s1 | > 31.6 | – | – |
| CN(Cc1ncc(Cl)s1)c1cc2cnsc2cc1F | 2.82 | – | – |
| Cn1ccnc1CNc1ccc2sncc2c1 | 5.13 | – | – |
| Clc1cnc(CNc2cnc3sncc3c2)s1 | 6.61 | 84 | 163 |
| Cn1c(Cl)cnc1CNc1ccc2c(cnn2C)c1 | 5.25 | – | – |
| Cn1c(Cl)cnc1CN(Cc1ccccc1)c1ccc2sncc2c1 | > 31.6 | – | – |
| Fc1cc2sncc2cc1NCc1ncc(Cl)s1 | 0.0977 | 142 | 312 |
| Cn1c(Cl)cnc1CNc1ccc2[nH]cnc2c1 | > 31.6 | – | – |
| Clc1cnc(CNc2cc3cnsc3cc2Cl)s1 | 0.0245 | 149 | 527 |
